Experimental data from different studies.
Compare with care: the assays were run in different laboratories.
Target: DNA-dependent protein kinase catalytic subunit (PRKDC, Homo sapiens, UniProt P78527)

For `C=CC(=O)Nc1cc(Nc2nccc(Nc3cc(Cl)c(F)cc3C(C)(C)O)n2)c(OC)cc1N1CC[C@@H](N(C)C)C1`, the inhibition was -1% (enzyme activity, inhibitor; 1 µM).
For `O=C(CSc1nc2nccnc2c(=O)n1CCc1ccccc1)Nc1nccs1`, the inhibition was 23% (enzyme activity, inhibitor; 10 µM).
For `Cc1ccc(NC(=O)c2ccc(C)c(C(F)(F)F)c2)cc1C#Cc1nn(C2CCC(O)CC2)c2ncnc(N)c12` (stereo not drawn), the remaining signal was 94% (cell-free assay; 10 µM).
`CNc1cc(Oc2cc(C(=O)Nc3cc(N4CCN(C)CC4)cc(C(F)(F)F)c3)ccc2C)ncn1` has an inhibition of -44.8% (target engagement in cells, inhibitor, chemoproteomics; Huh-7; 1 µM).
`CS(=O)(=O)Nc1cccc(-c2csc(NC(=O)CSc3nc4nccnc4c(=O)n3CCc3ccccc3)n2)c1` gave an inhibition of 12% (enzyme activity, inhibitor; 10 µM).
`CC(C)(C)c1nc(-c2cccc(NS(=O)(=O)c3c(F)cccc3F)c2F)c(-c2ccnc(N)n2)s1` has a remaining activity of 92% (enzyme activity, inhibitor, radiometric; 1 µM).
`Cc1ccc(C(=O)NCc2ccsc2)cc1C#Cc1cn(C(C)C)c2ncnc(N)c12` gave an activity vs control of 95% (enzyme activity, inhibitor; 1 µM).
The remaining activity of `Cc1cnc(NC2CCOCC2)nc1-n1cnc(C(=O)NC(CN)c2cc(F)cc(Cl)c2)c1` (stereo not drawn) is reported as 119% (enzyme activity, inhibitor, radiometric; 1 µM).
`COc1cc2ncnc(Nc3ccc(Oc4ccccc4)cc3C)c2cc1OC` has an inhibition of 9% (enzyme activity, inhibitor; 1 µM).
The remaining activity of `CC(C)(C)c1nc2c(s1)c1nc(N)ncc1c1ccc(NS(=O)(=O)c3c(F)cccc3F)c(F)c12` is reported as 94% (enzyme activity, inhibitor, radiometric; 1 µM).
`Cc1cc(NC(=O)c2cccc3cc(-c4cccc5[nH]nc(N)c45)ccc23)ccc1F` has an activity vs control of 99% (enzyme activity, inhibitor; 0.1 µM).
`COc1cc2ncnc(Nc3ccc(Oc4ccccc4)c(C)c3C)c2cc1OC` gave an inhibition of 9% (enzyme activity, inhibitor; 1 µM).
